Values joined by “and” are separate entries in the source; they are usually repeats but may differ in a detail not shown here. Equal entries are not always repeated.
Experiments:
Type in all cases: functional, cell-based
[1] = Proliferation of human (JN.24 cloned) V gamma-2 V delta-2 T cell
In short: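 JN.24 CD4+ clone, 1×10^5 cells/well, stimulated in duplicate or triplicate with half-log dilutions of antigen plus 1×10^5 CP.EBV B cells fixed with 0.05% glutaraldehyde (1:1). Supernatant removed at 18 h, then cultures pulsed with 1 µCi 3H-thymidine and harvested 16–18 h later; mean proliferation gives EC50.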

[2] = TNF-alpha release is determined to know human (JN.24 cloned) V gamma-2 V delta-2 T cell stimulation
In short: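 JN.24 CD4+ clone, 1×10^5 cells/well, cultured in duplicate or triplicate with half-log antigen dilutions and 1×10^5 glutaraldehyde-fixed (0.05%) CP.EBV B cells as APC (1:1). Supernatants collected after 18 h; TNF-α quantified by sandwich ELISA against a TNF-α standard curve; EC50 from dose response.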

[3] = TNF-alpha release is determined to know human (12g12 cloned) V gamma-2 V delta-2 T cell stimulation
In short: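 12G12 cells (1×10^5/well) cocultured 1:1 with glutaraldehyde-fixed Va2 transformed fibrosarcoma cells as APC and half-log antigen dilutions, in duplicate or triplicate. Supernatant taken at 18 h, TNF-α measured by sandwich ELISA against a standard curve; EC50 from dose response.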

[4] = Proliferation of human (12g12 cloned) V gamma-2 V delta-2 T cell
In short: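 Clone 12G12 at 1×10^5 cells/well with 1×10^5 fixed Va2 fibrosarcoma cells as APC (1:1), exposed in duplicate or triplicate to half-log antigen dilutions. After 18 h supernatant removal, 1 µCi 3H-thymidine pulse; harvest 16–18 h later; EC50 from mean proliferation.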

SMILES | EC50 ([2]; Homo sapiens, T-cell) | EC50 ([3]; Homo sapiens, T-cell) | EC50 ([3]; t-cell) | EC50 ([2]; t-cell) | EC50 ([1]; Homo sapiens, T-cell) | EC50 ([4]; Homo sapiens, T-cell) | EC50 ([4]; t-cell) | EC50 ([1]; t-cell)
C[C@@](O)(CBr)CCOP(=O)(O)OP(=O)(O)O |  | 9 nM | 8 nM |  |  | 0.9 nM | 0.8 nM | 
O=P(O)(O)OP(=O)(O)OCC[C@H](O)CBr | 2000 nM |  |  |  | 4000 nM |  |  | 
O=P(O)(O)OP(=O)(O)OCC[C@@H](O)CBr | 500 nM |  |  |  | 1200 nM |  |  | 
C[C@](O)(CBr)CCOP(=O)(O)OP(=O)(O)O |  | 5 nM | 4 nM |  | 170 nM |  | 1.4 nM and 0.5 nM | 120 nM and 110 nM and 85 nM

Now from value to compound, other results behind:

EC50 ([2]; Homo sapiens, T-cell) | EC50 ([3]; Homo sapiens, T-cell) | EC50 ([3]; t-cell) | EC50 ([2]; t-cell) | SMILES | EC50 ([1]; Homo sapiens, T-cell) | EC50 ([4]; Homo sapiens, T-cell) | EC50 ([4]; t-cell) | EC50 ([1]; t-cell)
> 100000 nM |  |  |  | O=P(O)(O)OP(=O)(O)OCC[C@@H]1CO1 | > 100000 nM |  |  | 
> 100000 nM |  |  |  | O=P(O)(O)OP(=O)(O)OCC[C@H]1CO1 | > 100000 nM |  |  | 
 |  | 8 nM and 3 nM | 2900 nM and 350 nM and 1100 nM | CC1(CCOP(=O)(O)OP(=O)(O)O)CO1 (single isomer, unassigned) |  | 0.5 nM | 0.6 nM | 
 |  | 1.3 nM and 3.7 nM |  | C[C@@]1(CCOP(=O)(O)OP(=O)(O)O)CO1 |  | 1 nM | 1 nM | 1.4 nM and 3.1 nM and 1.3 nM
